In ChEMBL document CHEMBL1828568, “Novel imaging agents for β-amyloid plaque based on the N-benzoylindole core” (Bioorg Med Chem Lett, 2011):

Experiments:
Type in all cases: ADME, organism-based
Kidney [1] = assay: Biodistribution in Kunming mouse kidney at 1 uCi, iv after 120 mins by gamma counting; settings: in vivo, 2 h
How it was run: (§1)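 125I-labeled tracer given intravenously to normal mice. Organs and blood were sampled at 2, 15, 30, 60, 120 and 240 min after injection. Uptake is expressed as % ID/g, averaged over 5 mice ± SD.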

Heart [2] = assay: Biodistribution in Kunming mouse heart at 1 uCi, iv after 15 mins by gamma counting; settings: in vivo, 0.25 h; how it was run: as §1
Lung [3] = assay: Biodistribution in Kunming mouse lung at 1 uCi, iv after 2 mins by gamma counting; settings: in vivo; how it was run: as §1
Blood [4] = assay: Biodistribution in Kunming mouse blood at 1 uCi, iv after 60 mins by gamma counting; settings: in vivo, 1 h; how it was run: as §1
Kidney [5] = assay: Biodistribution in Kunming mouse kidney at 1 uCi, iv after 60 mins by gamma counting; settings: in vivo, 1 h; how it was run: as §1
Brain [6] = assay: Biodistribution in Kunming mouse brain at 1 uCi, iv after 120 mins by gamma counting; settings: in vivo, 2 h; how it was run: as §1
Brain [7] = assay: Biodistribution in Kunming mouse brain at 1 uCi, iv after 30 mins by gamma counting; settings: in vivo, 0.5 h; how it was run: as §1
Blood [8] = assay: Biodistribution in Kunming mouse blood at 1 uCi, iv after 2 mins by gamma counting; settings: in vivo; how it was run: as §1
Kidney [9] = assay: Biodistribution in Kunming mouse kidney at 1 uCi, iv after 2 mins by gamma counting; settings: in vivo; how it was run: as §1
Stomach [10] = assay: Biodistribution in Kunming mouse stomach assessed per organ at 1 uCi, iv after 15 mins by gamma counting; settings: in vivo, 0.25 h
How it was run: (§2)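 Radioiodinated tracers given intravenously to normal mice; organs taken at 2, 15, 30, 60, 120 and 240 min after injection. Uptake expressed as % ID/g, mean ± SD of 5 mice; stomach values carry a table footnote.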

Spleen [11] = assay: Biodistribution in Kunming mouse spleen at 1 uCi, iv after 60 mins by gamma counting; settings: in vivo, 1 h; how it was run: as §2
Liver = assay: Biodistribution in Kunming mouse liver at 1 uCi, iv after 120 mins by gamma counting; settings: in vivo, 2 h; how it was run: as §1
Kidney [12] = assay: Biodistribution in Kunming mouse kidney at 1 uCi, iv after 240 mins by gamma counting; settings: in vivo, 4 h; how it was run: as §1
Blood [13] = assay: Biodistribution in Kunming mouse blood at 1 uCi, iv after 30 mins by gamma counting; settings: in vivo, 0.5 h; how it was run: as §1
Brain [14] = assay: Biodistribution in Kunming mouse brain at 1 uCi, iv after 2 mins by gamma counting; settings: in vivo; how it was run: as §1
Heart [15] = assay: Biodistribution in Kunming mouse heart at 1 uCi, iv after 60 mins by gamma counting; settings: in vivo, 1 h; how it was run: as §1
Lung [16] = assay: Biodistribution in Kunming mouse lung at 1 uCi, iv after 240 mins by gamma counting; settings: in vivo, 4 h; how it was run: as §1
Stomach [17] = assay: Biodistribution in Kunming mouse stomach assessed per organ at 1 uCi, iv after 2 mins by gamma counting; settings: in vivo; how it was run: as §2
Lung [18] = assay: Biodistribution in Kunming mouse lung at 1 uCi, iv after 30 mins by gamma counting; settings: in vivo, 0.5 h; how it was run: as §1
Heart [19] = assay: Biodistribution in Kunming mouse heart at 1 uCi, iv after 240 mins by gamma counting; settings: in vivo, 4 h; how it was run: as §1
Spleen [20] = assay: Biodistribution in Kunming mouse spleen at 1 uCi, iv after 2 mins by gamma counting; settings: in vivo; how it was run: as §1
Muscle tissue [21] = assay: Biodistribution in Kunming mouse muscle at 1 uCi, iv after 30 mins by gamma counting; settings: in vivo, 0.5 h; how it was run: as §1
Stomach [22] = assay: Biodistribution in Kunming mouse stomach assessed per organ at 1 uCi, iv after 120 mins by gamma counting; settings: in vivo, 2 h; how it was run: as §2
Muscle tissue [23] = assay: Biodistribution in Kunming mouse muscle at 1 uCi, iv after 2 mins by gamma counting; settings: in vivo; how it was run: as §1
Heart [24] = assay: Biodistribution in Kunming mouse heart at 1 uCi, iv after 2 mins by gamma counting; settings: in vivo; how it was run: as §1
Spleen [25] = assay: Biodistribution in Kunming mouse spleen at 1 uCi, iv after 30 mins by gamma counting; settings: in vivo, 0.5 h; how it was run: as §1
Muscle tissue [26] = assay: Biodistribution in Kunming mouse muscle at 1 uCi, iv after 60 mins by gamma counting; settings: in vivo, 1 h; how it was run: as §1
Muscle tissue [27] = assay: Biodistribution in Kunming mouse muscle at 1 uCi, iv after 120 mins by gamma counting; settings: in vivo, 2 h; how it was run: as §1

SMILES: COc1ccc(/C=C/C(=O)n2ccc3cc([125I])ccc32)cc1
- Drug uptake (Kidney [1]): 4.21 % ID/g
- Drug uptake (Heart [2]): 3.52 % ID/g
- Drug uptake (Lung [3]): 21.76 % ID/g
- Drug uptake (Blood [4]): 3.79 % ID/g
- Drug uptake (Kidney [5]): 5.71 % ID/g
- Drug uptake (Brain [6]): 0.42 % ID/g
- Drug uptake (Brain [7]): 1.6 % ID/g
- Drug uptake (Blood [8]): 13.91 % ID/g
- Drug uptake (Kidney [9]): 12.01 % ID/g
- Drug uptake (Stomach [10]): 4.06 %ID
- Drug uptake (Spleen [11]): 7.16 % ID/g
- Drug uptake (Liver): 9.3 % ID/g
- Drug uptake (Kidney [12]): 4.05 % ID/g
- Drug uptake (Blood [13]): 4.9 % ID/g
- Drug uptake (Brain [14]): 2.19 % ID/g
- Drug uptake (Heart [15]): 1.53 % ID/g
- Drug uptake (Lung [16]): 2.95 % ID/g
- Drug uptake (Stomach [17]): 0.71 %ID
- Drug uptake (Lung [18]): 9.05 % ID/g
- Drug uptake (Heart [19]): 1.17 % ID/g
- Drug uptake (Spleen [20]): 6 % ID/g
- Drug uptake (Muscle tissue [21]): 1.63 % ID/g
- Drug uptake (Stomach [22]): 5.31 %ID
- Drug uptake (Muscle tissue [23]): 2.73 % ID/g
- Drug uptake (Heart [24]): 12.64 % ID/g
- Drug uptake (Spleen [25]): 7.12 % ID/g
- Drug uptake (Muscle tissue [26]): 1.3 % ID/g
- Drug uptake (Muscle tissue [27]): 0.65 % ID/g
